Measurements: ChEMBL document CHEMBL3856208, “Lupane and 18α-oleanane derivatives substituted in the position 2, their cytotoxicity and influence on cancer cells” (Eur J Med Chem, 2016)
pIC50: −log10 of the molar value.

Tests used:
[1] = Cytotoxicity against human CCRF-CEM cells after 72 hrs by MTS assay; type: functional, cell-based
How it was run: (§1)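 Cells seeded at 25000–35000 cells/mL, compounds from DMSO dosed at time zero as four-fold dilutions. Exposure 72 h at 37 °C, 5% CO2, with MTS added for 1–4 h and OD read at 490 nm. Survival expressed as % of mean control OD, with IC50 from dose-response curves. Run as technical duplicates in at least three biological replicates.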

[2] = Cytotoxicity against human K562 cells after 72 hrs by MTS assay; type: functional, cell-based; conditions: K562, 72 h; how it was run: as §1
[3] = Cytotoxicity against human HCT116 cells after 72 hrs by MTS assay; type: functional, cell-based; conditions: HCT-116, 72 h; how it was run: as §1
[4] = Cytotoxicity against human MRC5 cells after 72 hrs by MTS assay; type: toxicity, cell-based; how it was run: as §1
[5] = Therapeutic index, ratio of IC50 for human BJ cells to IC50 for human CCRF-CEM cells; type: cell-based; conditions: BJ cells versus CCRF-CEM cells, read-out: Ratio IC50
[6] = Cytotoxicity against human U2OS cells after 72 hrs by MTS assay; type: functional, cell-based; how it was run: as §1
[7] = Cytotoxicity against human BJ cells after 72 hrs by MTS assay; type: toxicity, cell-based; how it was run: as §1
[8] = Cytotoxicity against human CEM/DNR cells after 72 hrs by MTS assay; type: functional, cell-based; how it was run: as §1
[9] = Cytotoxicity against p53 deficient human HCT116 cells after 72 hrs by MTS assay; type: functional, cell-based; conditions: HCT-116, 72 h; how it was run: as §1
[10] = Cytotoxicity against human A549 cells after 72 hrs by MTS assay; type: functional, cell-based; conditions: A549, 72 h; how it was run: as §1
[11] = Cytotoxicity against human K562-TAX cells after 72 hrs by MTS assay; type: functional, cell-based; how it was run: as §1
[12] = Therapeutic index, ratio of IC50 for human MRC5 cells to IC50 for human CCRF-CEM cells; type: cell-based; conditions: MRC5 cells versus CCRF-CEM cells, read-out: Ratio IC50

With COC(=O)CCC(=O)N[C@@H]1C[C@]2(C)[C@H]3CC[C@@H]4[C@H]5[C@H]6OC[C@@]5(CCC6(C)C)CC[C@@]4(C)[C@]3(C)CC[C@H]2C(C)(C)[C@H]1O the pIC50 [1] was less than 4.30.

With CC1(C)CC[C@]23CC[C@]4(C)[C@H](CC[C@@H]5[C@@]6(C)C=C(NC7=C[C@]8(C)[C@H]9CC[C@@H]%10[C@@H]%11[C@H]%12OC[C@@]%11(CCC%12(C)C)CC[C@@]%10(C)[C@]9(C)CC[C@H]8C(C)(C)C7=O)C(=O)C(C)(C)[C@@H]6CC[C@]54C)[C@H]2[C@H]1OC3 the pIC50 [1] was less than 4.30.

CC1(C)CC[C@]23CC[C@]4(C)[C@H](CC[C@@H]5[C@@]6(C)CC7=C(OCCS7)C(C)(C)[C@@H]6CC[C@]54C)[C@H]2[C@H]1OC3 showed a pIC50 [1] of less than 4.30.

Work on CC(C)[C@@H]1CC[C@]2(C(=O)O)CC[C@]3(C)[C@H](CC[C@@H]4[C@@]5(C)CCC(=O)C(C)(C)[C@@H]5CC[C@]43C)[C@@H]12 [DIHYDROBETULONIC ACID] yielded a pIC50 [1] of 5.40.

Compound CC1(C)CC[C@]23CC[C@]4(C)[C@H](CC[C@@H]5[C@@]6(C)CC(N=[N+]=[N-])C(=O)C(C)(C)[C@@H]6CC[C@]54C)[C@H]2[C@H]1OC3 (stereo not given in full) has a pIC50 [1] of less than 4.30.

In the case of C=C(C)[C@@H]1CC[C@]2(CO)CC[C@]3(C)[C@H](CC[C@@H]4[C@@]5(C)CC[C@H](O)C(C)(C)[C@@H]5CC[C@]43C)[C@@H]12 [BETULIN], the pIC50 [1] was less than 4.30.

Work on COC(=O)[C@]12CC[C@@H](C(C)C)[C@@H]1[C@H]1CC[C@@H]3[C@@]4(C)CC(S)C(=O)C(C)(C)[C@@H]4CC[C@@]3(C)[C@]1(C)CC2 (stereo not given in full) yielded a pIC50 [2] of less than 4.30, a pIC50 [3] of less than 4.30 and an IC50 at 72 h [4] greater than 50 µM. The selectivity ratio [5] was greater than 1.1, the pIC50 [6] was less than 4.30 and the IC50 at 72 h [7] was greater than 50 µM. For the same compound, the pIC50 [8] was less than 4.30, the pIC50 [9] was less than 4.30 and the pIC50 [10] was less than 4.30. The pIC50 [11] was less than 4.30, the selectivity ratio [12] was greater than 1.1 and the pIC50 [1] was 4.34 to 4.40.

Compound CC(=O)NC1C[C@]2(C)[C@H]3CC[C@@H]4[C@H]5[C@H]6OC[C@@]5(CCC6(C)C)CC[C@@]4(C)[C@]3(C)CC[C@H]2C(C)(C)C1=O (stereo not given in full) has a pIC50 [2] of 4.49, a pIC50 [3] of 4.37 and an IC50 at 72 h [4] of 21.6 µM. For the same compound, the selectivity ratio [5] was greater than 1.1, the pIC50 [6] was less than 4.30 and the IC50 at 72 h [7] was greater than 50 µM. It also gave a pIC50 [8] of less than 4.30, a pIC50 [9] of 4.41 and a pIC50 [10] of less than 4.30. It also gave a pIC50 [11] of less than 4.30, a selectivity ratio [12] greater than 1.1 and a pIC50 [1] of 4.49.

CC1(C)CC[C@]23CC[C@]4(C)[C@H](CC[C@@H]5[C@@]6(C)C[C@@H](NC(=O)CCC(=O)O)[C@H](O)C(C)(C)[C@@H]6CC[C@]54C)[C@H]2[C@H]1OC3 showed a pIC50 [1] of less than 4.30.

With CC(C)[C@@H]1CC[C@]2(C(=O)O)CC[C@]3(C)[C@H](CC[C@@H]4[C@@]5(C)CC(Br)C(=O)C(C)(C)[C@@H]5CC[C@]43C)[C@@H]12 (stereo not given in full) the pIC50 [1] was 5.70.

In the case of CC1(C)CC[C@]23CC[C@]4(C)[C@H](CC[C@@H]5[C@@]6(C)C=C(N)C(=O)C(C)(C)[C@@H]6CC[C@]54C)[C@H]2[C@H]1OC3, the pIC50 [1] was less than 4.30.

Work on CC1(C)CC[C@]23CC[C@]4(C)[C@H](CC[C@@H]5[C@@]6(C)CC([N+](=O)[O-])([N+](=O)[O-])C(=O)C(C)(C)[C@@H]6CC[C@]54C)[C@H]2[C@H]1OC3 yielded a pIC50 [1] of less than 4.30.

With CC(C)[C@@H]1CC[C@]2(C(=O)O)CC[C@]3(C)[C@H](CC[C@@H]4[C@@]5(C)CC([N+](=O)[O-])([N+](=O)[O-])C(=O)C(C)(C)[C@@H]5CC[C@]43C)[C@@H]12 the pIC50 [2] was less than 4.30, the pIC50 [3] was less than 4.30 and the IC50 at 72 h [4] was greater than 50 µM. For the same compound, the selectivity ratio [5] was greater than 1.7, the pIC50 [6] was less than 4.30 and the IC50 at 72 h [7] was greater than 50 µM. It also gave a pIC50 [8] of 4.33, a pIC50 [9] of less than 4.30 and a pIC50 [10] of less than 4.30. It also gave a pIC50 [11] of 4.52, a selectivity ratio [12] greater than 1.7 and a pIC50 [1] of 4.54.

For COC(=O)CCC(=O)N[C@H]1C[C@]2(C)[C@H]3CC[C@@H]4[C@H]5[C@H]6OC[C@@]5(CCC6(C)C)CC[C@@]4(C)[C@]3(C)CC[C@H]2C(C)(C)[C@H]1O, the pIC50 [1] was less than 4.30.

Work on CC(=O)N[C@@H]1C[C@]2(C)[C@H]3CC[C@@H]4[C@H]5[C@H]6OC[C@@]5(CCC6(C)C)CC[C@@]4(C)[C@]3(C)CC[C@H]2C(C)(C)[C@H]1OC(C)=O yielded a pIC50 [1] of less than 4.30.

For CC1(C)CC[C@]23CC[C@]4(C)[C@H](CC[C@@H]5[C@@]6(C)CCC(=O)C(C)(C)[C@@H]6CC[C@]54C)[C@H]2[C@H]1OC3, the pIC50 [1] was less than 4.30.

With CC1(C)CC[C@]23CC[C@]4(C)[C@H](CC[C@@H]5[C@@]6(C)C[C@@H](N=[N+]=[N-])[C@H](O)C(C)(C)[C@@H]6CC[C@]54C)[C@H]2[C@H]1OC3 the pIC50 [1] was less than 4.30.

Work on CC(=O)N[C@H]1C[C@]2(C)[C@H]3CC[C@@H]4[C@H]5[C@H]6OC[C@@]5(CCC6(C)C)CC[C@@]4(C)[C@]3(C)CC[C@H]2C(C)(C)[C@H]1OC(C)=O yielded a pIC50 [1] of less than 4.30.

Work on CC1(C)CC[C@]23CC[C@]4(C)[C@H](CC[C@@H]5[C@@]6(C)CC(Br)C(=O)C(C)(C)[C@@H]6CC[C@]54C)[C@H]2[C@H]1OC3 (stereo not given in full) yielded a pIC50 [1] of less than 4.30.

In the case of CC1(C)CC[C@]23CC[C@]4(C)[C@H](CC[C@@H]5[C@@]6(C)CC[C@H](O)C(C)(C)[C@@H]6CC[C@]54C)[C@H]2[C@H]1OC3 [ALLOBETULIN], the pIC50 [1] was less than 4.30.

C=C(C)[C@@H]1CC[C@]2(C(=O)O)CC[C@]3(C)[C@H](CC[C@@H]4[C@@]5(C)CCC(=O)C(C)(C)[C@@H]5CC[C@]43C)[C@@H]12 [BETUNOLIC ACID] showed a pIC50 [1] of 4.85.

For CC(C)[C@@H]1CC[C@]2(C(=O)O)CC[C@]3(C)[C@H](CC[C@@H]4[C@@]5(C)CC(N=[N+]=[N-])C(=O)C(C)(C)[C@@H]5CC[C@]43C)[C@@H]12 (stereo not given in full), the pIC50 [2] was 4.85, the pIC50 [3] was less than 4.30 and the IC50 at 72 h [4] was greater than 50 µM. The selectivity ratio [5] was greater than 2.9, the pIC50 [6] was 4.31 and the IC50 at 72 h [7] was greater than 50 µM. For the same compound, the pIC50 [8] was 4.80, the pIC50 [9] was less than 4.30 and the pIC50 [10] was 4.59. The pIC50 [11] was 4.97, the selectivity ratio [12] was greater than 2.9 and the pIC50 [1] was 4.76 to 4.77.

Work on CC(C)[C@@H]1CC[C@]2(C(=O)O)CC[C@]3(C)[C@H](CC[C@@H]4[C@@]5(C)C=C(O)C(=O)C(C)(C)[C@@H]5CC[C@]43C)[C@@H]12 yielded a pIC50 [1] of 5.22.

Work on CC1(C)CC[C@]23CC[C@]4(C)[C@H](CC[C@@H]5[C@@]6(C)C[C@H](N=[N+]=[N-])[C@H](O)C(C)(C)[C@@H]6CC[C@]54C)[C@H]2[C@H]1OC3 yielded a pIC50 [1] of less than 4.30.

Compound CC1(C)CC[C@]23CC[C@]4(C)[C@H](CC[C@@H]5[C@@]6(C)C[C@H](NC(=O)CCC(=O)O)[C@H](O)C(C)(C)[C@@H]6CC[C@]54C)[C@H]2[C@H]1OC3 has a pIC50 [1] of less than 4.30.

For CC1(C)CC[C@]23CC[C@]4(C)[C@H](CC[C@@H]5[C@@]6(C)CC([N+](=O)[O-])=C(O)C(C)(C)[C@@H]6CC[C@]54C)[C@H]2[C@H]1OC3, the pIC50 [1] was less than 4.30.
